Measurements collected from several papers.
Each line is one published result; the experiments were not run side by side.
RET V804M: Proto-oncogene tyrosine-protein kinase receptor Ret (RET, Homo sapiens, UniProt P07949, V804M)
RET V804L: Proto-oncogene tyrosine-protein kinase receptor Ret (RET, Homo sapiens, UniProt P07949, V804L)
RET M918T: Proto-oncogene tyrosine-protein kinase receptor Ret (RET, Homo sapiens, UniProt P07949, M918T)

N#Cc1ccc(Nc2ccc3[nH]c(=O)[nH]c3c2)c(Cl)c1 — remaining binding (RET V804M; cell-free assay, competition with immobilised ligand; 1 µM): 93%
O=C(NCCCN1CCOCC1)c1ccc(Nc2ncc(Cl)c(-c3ccc(Cl)s3)n2)cc1 — remaining binding (RET V804L; binding, competition with immobilised ligand; 1 µM): 13%
C=CC(=O)N1CCC(C(=O)NCC(=O)N2CCN(c3nc(-c4cnc(N)nc4C(F)F)nc(N4CCOCC4)n3)CC2)CC1 — remaining binding (RET V804M; binding, competition with immobilised ligand; 1 µM): 100%
O=C(NCC1CCOCC1)c1n[nH]cc1NC(=O)c1c(F)cccc1F — remaining binding (RET V804L; binding, competition with immobilised ligand; 1 µM): 100%
COc1ccnn2ncc(-c3ccnc(N(C)C)n3)c12 — remaining binding (RET V804M; binding; 1 µM): 100%
FC(F)(F)c1ccc2c(c1)nc(-c1cccnc1)n2C1CC1 — remaining binding (RET V804L; cell-free assay, competition with immobilised ligand; 1 µM): 81%
Cc1cnc(Nc2ccc(C(=O)N3CCC(N4CCCC4)CC3)cc2)nc1-c1cc2ccccc2s1 — remaining binding (RET V804M; binding, competition with immobilised ligand; 1 µM): 25%
CN(C)c1nccc(-c2cnn3ncccc23)n1 — remaining binding (RET V804L; binding; 1 µM): 99%
CCC(=O)N[C@H]1CC[C@@H](C(=O)N(C)c2ccc(-c3nc4ccccc4o3)cc2)C1 — remaining binding (RET V804M; cell-free assay, competition with immobilised ligand; 1 µM): 100%
N[C@@H]1CCN(c2nccc(-c3cnn4ncccc34)n2)C1 — remaining binding (RET M918T; binding; 1 µM): 94%
COc1cc(-c2cn(C3CCc4c(F)cccc4N(CC(F)(F)F)C3=O)nn2)ccc1-n1cnc(C)c1 (stereo not drawn) — remaining binding (RET V804M; cell-free assay, competition with immobilised ligand; 1 µM): 88%
Nc1ncc2c(n1)-c1c([nH]c3ccc(C#CC4CC4)cc13)CCCC2 — remaining binding (RET M918T; binding, competition with immobilised ligand; 1 µM): 100%
COc1cnc(Nc2cccc(S(N)(=O)=O)c2)nc1N1CCN(c2ccccc2)C(=O)C1 — remaining binding (RET M918T; binding, competition with immobilised ligand; 1 µM): 100%
C[C@@H](c1ccc(-n2cnc3c(N)ncnc32)cc1)N1CCc2nn(C)c(Cc3ccccc3)c2C1=O — remaining binding (RET M918T; binding, competition with immobilised ligand; 0.1 µM): 98%
CN(C(=O)c1ccccc1)c1cc(N(C)c2ccc3c(c2)CCc2ccc(C(=O)NCCN4CCOCC4)cc2C3=O)ccc1F — remaining binding (RET M918T; cell-free assay, competition with immobilised ligand; 1 µM): 100%
C[C@H]1CCN(c2nccc(-c3cnn4ncccc34)n2)C1 — remaining binding (RET M918T; binding; 1 µM): 100%
O=C(c1ccc(Nc2ncc(Cl)c(-c3cc4ccccc4s3)n2)cc1)N1CCC(N2CCCC2)CC1 — remaining binding (RET V804M; binding, competition with immobilised ligand; 1 µM): 37%
O=C(Nc1ccc(Oc2ccc(F)cc2)cc1)N1CCc2ncccc2[C@H]1c1ccc(F)cc1 — remaining binding (RET M918T; cell-free assay, competition with immobilised ligand; 1 µM): 100%
